Test results published in ChEMBL document CHEMBL4513216, “Probing the Open Global Health Chemical Diversity Library for Multistage-Active Starting Points for Next-Generation Antimalarials” (ACS Infect Dis, 2020).

test: Toxicity liver stage against HepG2, at 10uM; type: cell-based; parameters: test concentration 10 uM, cell line HepG2-A16-CD81EGFP; settings: human, HepG2-A16-CD81EGFP cells; read-out: INHIBITION
How it was run: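 Uninfected HepG2-A16-CD81EGFP cells, 3 × 10^3 per well, 1536-well, plated on prespotted compound at 10 μM final, parasite-free screening media added to match infected plates; puromycin 10 μM positive, DMSO 0.5% negative; run in parallel with 48 h PbLuc assay at 37 °C, 5% CO2; viability by CellTiter-Glo luminescence, normalized to controls.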

SMILES	cytotoxicity at 10 µM
COCC(=O)NC[C@H]1C[C@@H]2CCN1C[C@@H]2c1cc(-c2cccs2)nn1C	1.23%
CC(=O)N1CC[C@H]2CC(=O)N(Cc3ccc4c(c3)OCO4)CC[C@H]2C1	-3.91%
CCSc1nnc(CCNC(=O)OC(C)(C)C)o1	-25.9%
NC(=O)Cc1ccc(OCc2noc(C(=O)N3CCCC3)n2)cc1	-13.6%
NC(=O)c1c(SCCN2CCCCC2)sc2c(O)cc(=O)[nH]c12	-13.7%
COC(=O)NCCCn1ccnc1-c1ccccc1	-2.27%
Cn1c(C(F)(F)F)nn(CCNC(=O)c2nc3ccccc3s2)c1=O	1.79%
CN(C)CC1CSCCCN1S(=O)(=O)c1ccc(C(F)(F)F)cc1 (stereo unspecified)	-6.71%
CCN1CC[C@@]2(C(=O)N(C)C)CCN(C(=O)NC(C)C)CC[C@@H]12	-15.2%
c1cc(CN2CCC3(CC2)COC(COCC2CC2)C3)co1 (stereo unspecified)	-4.19%
O=C(NCC1CC1)C1CCC2(CN(C(=O)c3ccno3)C2)O1 (stereo unspecified)	-138%
O=C(C1CCC2(CCN(c3nncs3)CC2)C1)N1CCCC1 (stereo unspecified)	9.43%
Cc1occc1C(=O)N1CC[C@@H]2[C@@H](CO[C@H]2CNS(C)(=O)=O)C1	11.3%
O=C1NC2(CCN(C(=O)c3ccnnc3)CC2)CC1c1ccccc1 (stereo unspecified)	-113%
COCCN1C[C@@H]2OCCN(c3ccnc(N(C)C)n3)[C@@H]2C1	-118%
Cn1ccnc1CN1CCC2(CC1)CC(Nc1ccccn1)CO2 (stereo unspecified)	-7.97%
COc1cc(C2SCC(=O)Nc3[nH]ncc32)cc(OC)c1OC (stereo unspecified)	8.49%
Cc1ncnc2c1CCN(c1cc(C(F)(F)F)ncn1)CC2	-2.96%
Cc1nc(CN2CCCn3c(nc(Cn4ccnc4)cc3=O)C2)cs1	-5.67%
Cc1c(S(=O)(=O)NC2CC2)cc2c(C)cc(=O)n3c2c1CCC3	-1.95%
CCC(C)c1noc(C2CCN(C(=O)c3ccccn3)CC2)n1 (stereo unspecified)	4.59%
O=C(NC1CCCC1)c1cnn2c(-c3ccco3)ccnc12	10.2%
Cc1ccc2c(c1)c(C)cc(=O)n2CCCN	1.14%

SMILES	cytotoxicity at 10 µM
CCN1C(=O)C(C)(C)c2cc(NC(=O)c3ccco3)ccc21	-10.2%
Cc1cc(N2CCC(O)(CN(C)C(=O)CCN)CC2)c2cnccc2n1	-3.3%
O=C(c1cc(C2CC2)n[nH]1)N1C[C@H]2CC[C@](O)(c3ccccc3F)[C@H]2C1	7.66%
CC1CCc2nn(CCNC(=O)c3ccco3)c(=O)cc2C1 (stereo unspecified)	9.15%
COCC(=O)N1CCC(c2cc(-c3ccc(C)cc3)n[nH]2)C1 (stereo unspecified)	-3.39%
Cc1ccc(CNc2nc(O)cc(C3CC(=O)N(C)C3)n2)cc1 (stereo unspecified)	-17.8%
CN1CCC2(Cc3ccccc3CN(C(=O)c3ccc(Cl)cc3)C2)C1 (stereo unspecified)	-3.12%
COCCNC(=O)CCNc1ccc(Cl)cn1	-5.22%
CCCN(Cc1nnnn1C1CC1)CC1COc2ccccc2O1 (stereo unspecified)	2.04%
COc1ccccc1C(C)(C)NC(=O)Nc1ccc(F)c(C(N)=O)c1	-145%
C=C(C)CN(CC)C(=O)c1cc(Cl)ccc1NS(C)(=O)=O	7.17%
COc1ccc(CCNC(=O)C2CCOC2)c(Cl)c1 (stereo unspecified)	-2.27%
CC(NC(=O)Nc1cccnc1N1CCOCC1)c1ccncc1 (stereo unspecified)	5.28%
Cc1noc(C)c1CN1CCCC1C(=O)OCc1ccccc1 (stereo unspecified)	3.23%
Cc1nnc(CN(Cc2ccco2)Cc2cccc3c2OCO3)n1C	-0.535%
CC(CS(C)(=O)=O)N(C)C(=O)NCCCc1ccc(Cl)cc1 (stereo unspecified)	1.8%
COCc1ccccc1C(=O)NCC(O)c1ccc(Cl)s1 (stereo unspecified)	-6.63%
Cc1nc(-c2cccc(C#N)c2)nn1CC1(O)CCCCC1	-2.62%
OC(CNCCn1cccn1)COc1ccc(F)cc1 (stereo unspecified)	-16.6%
CC(C)(C)OC(=O)NCC1CCCCN1Cc1cccnc1 (stereo unspecified)	-0.502%
Cc1cc(C)n(CC2CCCCN2CC(=O)Nc2nnc(C)s2)n1 (stereo unspecified)	0.668%
CCCc1nc(C)c(C(=O)NS(=O)(=O)c2cccnc2)s1	-5.8%
OCC1(NCc2cnc(-c3ccccn3)s2)CCOCC1	9.32%

SMILES	cytotoxicity at 10 µM
CC(C)c1nc(CN2CCN(C(=O)Cc3ccccc3Cl)CC2)no1	-1.96%
O=C(NCC(F)(F)F)C1CSCN1S(=O)(=O)c1cccc(F)c1 (stereo unspecified)	18.7%
COCCCNC(=O)CN1CCOC(c2ccccc2)C1 (stereo unspecified)	18.6%
Cc1cccc(C)c1OCCNC(=O)CNC(=O)C1CCCC1	-122%
COCCN(Cc1ccco1)Cc1nc(-c2ccc(C)c(F)c2)no1	3.68%
Cc1cc(CS(=O)(=O)N(C)C(C)c2ccc(F)cc2)on1 (stereo unspecified)	6.72%
CC(C)c1nsc(N2CCS(=O)(=O)CC2)n1	-2.41%
O=C(NC1CC1)c1ccccc1NCc1cn2cccnc2n1	5.38%
CC(C)CCN1CCN(C(=O)c2c[nH]c(=O)[nH]2)CC1	-6.49%
CCCNC(=O)CN1CCC(NCc2csc(C(C)C)n2)CC1	-1.4%
CCn1nc(C(C)C)cc1C(=O)N1CCOc2ccc(OC)cc21	9.27%
CCOc1ccc(CN2C(=O)CC(CC)(CC)C2=O)nc1	5.73%
CCC(C)NS(=O)(=O)Cc1cccc(NC(=O)C(C)C)c1 (stereo unspecified)	5.36%
CCc1nc2n(n1)CCCC2NC(=O)Nc1ccc(SC)c(F)c1 (stereo unspecified)	5.08%
Cc1ccc(NC(=O)CCc2ccco2)cc1N1CCOC1=O	-8.43%
Cc1cc(C)n(CC2CCCCN2CC(=O)Nc2cccnc2)n1 (stereo unspecified)	6.46%
CN1CC(C(=O)NC(C)(C)C)CC1=O (stereo unspecified)	-3.36%
CN1CCC(Cc2noc(-c3cn(Cc4ccccc4Cl)nn3)n2)CC1	-3.28%
OC1(CN2CCC(Oc3cccnc3)CC2)CNCCOC1 (stereo unspecified)	5.92%
CN(Cc1nncn1C)c1nccc(N2CCC(O)CC2)n1	-1.78%
COCCN1CC2(CCC1=O)CCN(Cc1nnc(C)o1)CC2	-5.81%
CN(C)c1ccc(-c2ccnc3c2ccn3C)nn1	10.9%
O=C(c1coc2ccccc12)N1CCCC(O)(CO)CC1 (stereo unspecified)	6.41%

SMILES	cytotoxicity at 10 µM
Nc1nnc(SCC(=O)NCC(O)c2ccccc2)s1 (stereo unspecified)	12%
CC(C)Oc1cccc(C(=O)Nc2nncs2)c1	-3.49%
Cn1nccc1C(=O)N1CCCN(CCCc2ccccc2)CC1	-2.45%
Cc1nnc(CN2CCC3(CCC(=O)N(C4CC4)C3)CC2)o1	-6.68%
CSc1cccc(CC(=O)N[C@@H]2CCNC[C@H]2O)c1	-1.72%
CN(Cc1nc(-c2cccnc2)no1)C(=O)c1cccn1C	-2.85%
CCC(=O)Nc1cccc(OCC(=O)N2CC=CC2C(C)C)c1 (stereo unspecified)	-0.115%
CCc1cc(C(=O)N2CCC3(CCCN(CCOC)C3=O)C2)cs1 (stereo unspecified)	-146%
CCc1ncc(C(=O)N2CCCC(c3nccn3CCOC)C2)cn1 (stereo unspecified)	-0.262%
Cc1cnc(C)c(-c2cc(O)c3c(c2)CN(Cc2nccs2)CCO3)n1	1.69%
COCCCC1CCCCN1Cc1cn2cc(C)ccc2n1 (stereo unspecified)	3.21%
COc1ccc(OCc2nc(C(=O)N3C[C@H](O)[C@@H](N(C)C)C3)co2)cc1	-1.74%
CCOCC(=O)N1C[C@@H](NC(C)=O)[C@H](c2ccc(OC)cc2)C1	-9.44%
CCc1nc(-c2cccc(C(=O)O)c2)no1	-10%
Cc1nc(CN2CCCN(C(=O)c3cnccn3)CC2)cs1	-9.51%
CC(C)c1noc(CN2CCN(C(=O)c3cc(Cl)ccc3F)CC2)n1	-6.8%
Cc1ccc(NC2CCN(C(=O)c3ccco3)CC2)nn1	-14.3%
Cc1ccccc1CNC(=O)C1CCN(Cc2nccn2C)CC1	-17.9%
CC(Cn1ccnc1)NC(=O)NCCc1cccs1 (stereo unspecified)	-3.16%
CCc1c(C(=O)NC2CCS(=O)(=O)C2)cnn1-c1ccc(C)cc1 (stereo unspecified)	-5.94%
Cc1nc(C)n(CC2CCCN(CC(=O)NC3CCOCC3)C2)n1 (stereo unspecified)	-11.8%
COc1cccc(S(=O)(=O)CCN2CCn3c(C)nnc3C2)c1	-18.7%
COc1cccc(COCC(=O)N2CCN(CC(C)(C)O)CC2)c1	-5.64%

SMILES	cytotoxicity at 10 µM
CC(C)NC(=O)Cn1cc(-c2ccccc2)cn1	-0.577%
O=C(NCCn1ccnc1)N1CCN(Cc2cccs2)CC1	-7.49%
O=C(CCNC(=O)c1ccoc1)Nc1c(F)cccc1F	1.35%
COC(=O)N1CC2(CCNCC2)c2cc(Cl)ccc21	7.71%
Cc1ccc(C(=O)N2CCc3ccc(=O)n(CCN(C)C)c3CC2)o1	-2.16%
CN(C)c1cccc(C(=O)N2CCCC2c2ncc3c(n2)CCNC3)c1 (stereo unspecified)	-9.97%
Cc1noc(C)c1CNCC1COCc2c(-c3ccoc3)nnn2C1 (stereo unspecified)	8.85%
CN(C)S(=O)(=O)N1C[C@H]2CCC[C@@]2(COc2cccnc2)C1	11.8%
CN(C)CC(=O)N1CCc2sc(C(=O)NCC3CC3)cc21	1.68%
O=C(NC1CC1)N1CCc2ncnc(-c3ccncc3)c2CC1	-1.04%
CCCN1CCC2(CC1)COc1ccccc1S(=O)(=O)N(CC1CC1)C2	-3.43%
CCN(CC)CCN1CC[C@H]2OCC[C@@]2(C(=O)N2CCOCC2)C1	4.64%
Cc1cc(C(=O)N2CCc3nc(C4CCCN4)ncc3C2)cs1 (stereo unspecified)	2.56%
COc1ccc(CN2CCC3(CC2)CCN(CCN(C)C)C3=O)cc1	-4.25%
Cc1cccc(CN2C[C@@H]3COC[C@]3(CNC(=O)c3cccn3C)C2)n1	-5.64%
Cc1nc(CN2CCC3(CCN(c4cnn(C)c4)C3=O)C2)cs1 (stereo unspecified)	4.15%
CC1CCN(c2nc3cn(C4CCS(=O)(=O)C4)c(=O)c-3c[nH]2)CC1 (stereo unspecified)	-14.2%
COc1cc(C(=O)N2C[C@@H]3CC[C@H]2CN(Cc2cscn2)C3)ccn1	3.2%
CC(C)n1c(=O)[nH]c2cn(-c3ccc(Br)cc3)c(=O)n21	0.843%
